Laboratory results: ChEMBL document CHEMBL1124545, “Tricyclic compounds as selective muscarinic receptor antagonists. 3. Structure-selectivity relationships in a series of cardioselective (M2) antimuscarinics” (J Med Chem, 1989)

Legend:
[1] = target: T1, Muscarinic acetylcholine receptor M3 (Rattus norvegicus, UniProt P08483); assay: Binding affinity for glandular muscarinic acetylcholine receptor M3 in rat assayed using 0.3 nM [3H]N-methylscopolamine as radioligand
Procedure, shortened: (§1)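 1 mL homogenate incubated 45 min at 30 °C with 0.3 nM [3H]NMS plus varying unlabeled compound. Bound ligand separated by centrifugation, saline-washed pellet scintillation counted. Nonspecific binding defined with 1 µM racemic QNB. Run in quadruplicate.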

[2] = target: T2, Muscarinic acetylcholine receptor M2 (Rattus norvegicus, UniProt P10980); assay: Binding affinity to the rat cardiac muscarinic acetylcholine receptor M2 using 0.3 nM [3H]N-methylscopolamine as radioligand
T2 sequence (P10980 whole entry): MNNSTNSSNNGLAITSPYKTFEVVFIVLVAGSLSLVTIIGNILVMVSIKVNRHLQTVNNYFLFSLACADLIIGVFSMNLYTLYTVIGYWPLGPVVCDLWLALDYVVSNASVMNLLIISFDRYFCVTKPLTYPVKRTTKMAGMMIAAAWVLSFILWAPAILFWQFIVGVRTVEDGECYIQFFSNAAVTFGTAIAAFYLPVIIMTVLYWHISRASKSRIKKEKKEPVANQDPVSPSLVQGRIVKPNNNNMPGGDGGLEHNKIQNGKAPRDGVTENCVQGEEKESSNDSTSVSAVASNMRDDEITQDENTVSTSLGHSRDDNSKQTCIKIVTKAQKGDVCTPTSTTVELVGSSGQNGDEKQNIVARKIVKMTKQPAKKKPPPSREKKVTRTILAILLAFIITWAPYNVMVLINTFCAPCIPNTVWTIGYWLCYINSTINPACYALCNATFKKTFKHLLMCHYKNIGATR
Procedure, shortened: (§2)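 Competition against 0.3 nM [3H]NMS in rat total heart homogenate (1:300 in 100 mM NaCl, 10 mM MgCl2, 20 mM HEPES, pH 7.4, cheesecloth-filtered). 1 mL homogenate incubated 45 min at 30 °C with a range of cold ligand concentrations. Pellets obtained by centrifugation, washed twice with saline, solubilized and counted. Nonspecific binding taken with 1 µM racemic QNB. Quadruplicate assays.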

[3] = target: Muscarinic receptor M2 and M3 (Rattus norvegicus) (UniProt P08483+P10980); assay: Selectivity ratio for glandular muscarinic receptor 3 and cardiac muscarinic receptor 2 in rat
[4] = system: Muscarinic acetylcholine receptors M2 & M3 (Rattus norvegicus); assay: Selectivity ratio for glandular muscarinic receptor 3 and cardiac muscarinic receptor 2 in rat
[5] = target: T2, Muscarinic acetylcholine receptor M2; assay: Binding affinity of compound for cardiac Muscarinic acetylcholine receptor M2 in rat using 0.3 nM [3H]N-methylscopolamine as radioligand; procedure, shortened: as §2
[6] = target: T1, Muscarinic acetylcholine receptor M3; assay: Binding affinity of compound for glandular Muscarinic acetylcholine receptor M3 in rat using 0.3 nM [3H]N-methylscopolamine as radioligand; procedure, shortened: as §1

T1 sequence (P08483 whole entry): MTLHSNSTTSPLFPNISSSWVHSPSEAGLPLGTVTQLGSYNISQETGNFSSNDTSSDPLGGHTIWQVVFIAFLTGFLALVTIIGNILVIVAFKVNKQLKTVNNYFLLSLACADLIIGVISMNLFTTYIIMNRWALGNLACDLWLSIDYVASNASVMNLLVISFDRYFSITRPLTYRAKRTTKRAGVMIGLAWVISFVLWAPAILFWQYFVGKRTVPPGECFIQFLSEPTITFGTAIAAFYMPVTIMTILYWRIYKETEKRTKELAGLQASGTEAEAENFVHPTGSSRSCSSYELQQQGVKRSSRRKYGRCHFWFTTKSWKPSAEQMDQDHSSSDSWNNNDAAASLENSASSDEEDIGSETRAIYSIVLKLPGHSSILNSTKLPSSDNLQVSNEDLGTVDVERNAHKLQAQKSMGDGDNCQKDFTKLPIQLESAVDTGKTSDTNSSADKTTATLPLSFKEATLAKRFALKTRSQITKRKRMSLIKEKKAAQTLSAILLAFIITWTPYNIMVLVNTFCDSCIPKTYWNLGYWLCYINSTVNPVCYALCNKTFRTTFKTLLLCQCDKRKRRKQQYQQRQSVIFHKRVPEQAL
Chain of Muscarinic receptor M2 and M3 (Rattus norvegicus) (P08483 whole entry, looked up, one chain of several): as the sequence (P08483 whole entry) above

CCN(CC)CC1CCCCN1CC(=O)N1c2ccccc2C(=O)Nc2cccnc21 (stereo in doubt; 29) [OTENZEPAD] was tested, and the IC50 [1] was 6000 nM and the IC50 [2] was 50 nM.

Work on CCN(CC)CC1CCCCN1CC(=O)N1c2ccc(Cl)cc2C(=O)Nc2cccnc21 (centres undefined) yielded an IC50 [1] of 4000 nM, an IC50 [2] of 100 nM and a Ratio [3] of 40.

With CCN(CC)CC1CCCCN1CC(=O)N1c2cc(C)ccc2C(=O)Nc2cccnc21 (centres undefined) the IC50 [1] was 2000 nM, the IC50 [2] was 70 nM and the Ratio [3] was 28.5.

Work on CCN(CC)CC1CCCCN1CC(=O)N1c2ccc(C)cc2C(=O)Nc2cccnc21 (centres undefined) yielded an IC50 [1] of 1000 nM, an IC50 [2] of 30 nM and a Ratio [3] of 33.3.

For O=C1Nc2cccnc2N(C(=O)CN2CCCCC2CN2CCOCC2)c2ccccc21 (centres undefined), the IC50 [1] was 4000 nM, the IC50 [2] was greater than 1000 nM and the Ratio [3] was less than 4.

Work on CCN(CC)CC1CCCCN1CC(=O)N1c2ccccc2C(=O)Nc2cccnc21 (stereo in doubt; 10) [OTENZEPAD] yielded an IC50 [1] of 6000 nM.

CCN(CC)CC1CCCCN1CC(=O)N1c2ccccc2C(=O)Nc2cccnc21 (stereo in doubt; 28) showed a Ratio [3] of 25.

CCN(CC)CCC1CCCCN1CC(=O)N1c2ccccc2C(=O)Nc2cccnc21 (centres undefined) showed an IC50 [1] of 1000 nM, an IC50 [2] of 330 nM and a Ratio [3] of 3.

Work on CCCCN(C)CC1CCCCN1CC(=O)N1c2ccccc2C(=O)Nc2cccnc21 (centres undefined) yielded an IC50 [1] of 200 nM, an IC50 [2] of 100 nM and a Ratio [3] of 2.

For CCNCC1CCCCN1CC(=O)N1c2ccccc2C(=O)Nc2cccnc21 (centres undefined), the IC50 [1] was 3000 nM, the IC50 [2] was 600 nM and the Ratio [3] was 5.

In the case of CCN(CC)CC1CCN(CC(=O)N2c3ccccc3C(=O)Nc3cccnc32)CC1, the IC50 [1] is reported as 4000 nM, the IC50 [2] is reported as 800 nM and the Ratio [3] is reported as 5.

With CCN(CC)CC1CCCCN1CC(=O)N1c2cc(Cl)ccc2C(=O)Nc2cccnc21 (centres undefined) the IC50 [2] was 40 nM and the Ratio [3] was 37.5.

CCN(CC)CC1CCCCCN1CC(=O)N1c2ccccc2C(=O)Nc2cccnc21 (centres undefined) gave an IC50 [1] of 15000 nM, an IC50 [2] of 2000 nM and a Ratio [3] of 7.5.

Compound CCc1ccc2c(c1)C(=O)Nc1cccnc1N2C(=O)CN1CCCCC1CN(CC)CC (centres undefined) has an IC50 [1] of 2000 nM, an IC50 [2] of 200 nM and a Ratio [3] of 10.

Work on CCCN(CCC)CC1CCCCN1CC(=O)N1c2ccccc2C(=O)Nc2cccnc21 (centres undefined) yielded an IC50 [1] of 6000 nM, an IC50 [2] of 1500 nM and a Ratio [3] of 4.

CCN(C)CC1CCCCN1CC(=O)N1c2ccccc2C(=O)Nc2cccnc21 (centres undefined) was tested, and the IC50 [1] was 1500 nM, the IC50 [2] was 120 nM and the Ratio [3] was 12.5.

CCN(CC)CC1CCCCN1CC(=O)N1c2ccc(Br)cc2C(=O)Nc2cccnc21 (centres undefined) was tested, and the IC50 [1] was 4000 nM, the IC50 [2] was 150 nM and the Ratio [3] was 26.6.

Work on CCN(CC)CC1CCCCN1CCC(=O)N1c2ccccc2C(=O)Nc2cccnc21 (centres undefined) yielded an IC50 [1] of 600 nM, an IC50 [2] of 220 nM and a Ratio [3] of 2.7.

O=C1Nc2cccnc2N(C(=O)CN2CCCCC2CN2CCCCC2)c2ccccc21 (centres undefined) showed a Ratio [4] of 2.5, an IC50 [5] of 600 nM and an IC50 [6] of 1500 nM.

For O=C1Nc2cccnc2N(C(=O)CN2CCCCC2CN2CCCC2)c2ccccc21 (centres undefined), the IC50 [1] was 1500 nM, the IC50 [2] was 560 nM and the Ratio [3] was 2.7.

CN(C)CC1CCCCN1CC(=O)N1c2ccccc2C(=O)Nc2cccnc21 (centres undefined) was tested, and the IC50 [1] was 1000 nM, the IC50 [2] was 140 nM and the Ratio [3] was 7.1.

Compound CCN(CC)CC1CCCCN1CC(=O)N1c2ccccc2C(=O)Nc2cccnc21 (stereo in doubt; 10) has a Ratio [3] of 42.8.

With CCN(CC)CC1CCCCN1C(=O)N1c2ccccc2C(=O)Nc2cccnc21 (centres undefined) the IC50 [1] was greater than 10000 nM, the IC50 [2] was 5000 nM and the Ratio [3] was greater than 2.

CN(CC1CCCCN1CC(=O)N1c2ccccc2C(=O)Nc2cccnc21)C1CCCCCC1 (centres undefined) showed an IC50 [1] of 70 nM, an IC50 [2] of 30 nM and a Ratio [3] of 2.3.

In the case of CCN(CC)CC1CCCN(CC(=O)N2c3ccccc3C(=O)Nc3cccnc32)C1 (centres undefined), the IC50 [1] is reported as 300 nM, the IC50 [2] is reported as 170 nM and the Ratio [3] is reported as 1.8.

With CCN(CC)CC1CCCCN1CC(=O)N1c2ccccc2C(=O)Nc2cccnc21 (stereo in doubt; 28) [OTENZEPAD] the IC50 [1] was 10000 nM and the IC50 [2] was 400 nM.

In the case of CN(CC1CCCCN1CC(=O)N1c2ccccc2C(=O)Nc2cccnc21)C1CCCCC1 (centres undefined), the IC50 [1] is reported as 150 nM, the IC50 [2] is reported as 60 nM and the Ratio [3] is reported as 2.5.

For CCN(CC)CC1CCCCN1CC(=O)N1c2ccccc2C(=O)Nc2cccnc21 (stereo in doubt; 29), the Ratio [3] was 120.

CCN(CC)CCCC1CCCCN1CC(=O)N1c2ccccc2C(=O)Nc2cccnc21 (centres undefined) showed an IC50 [1] of 200 nM, an IC50 [2] of 60 nM and a Ratio [3] of 3.3.

CCN(CC)CC1CCCN1CC(=O)N1c2ccccc2C(=O)Nc2cccnc21 (centres undefined) gave an IC50 [1] of 2000 nM, an IC50 [2] of 150 nM and a Ratio [3] of 13.
